From PMC6220817 (Chemistry (Weinheim an Der Bergstrasse, Germany), 2018)
Ends that are not written are not given here. TMR‑5‑maleimide = tetramethylrhodamine-5-maleimide

How the values were obtained:
tubulin [1] = conditions: Reported value for the binding to tubulin; cited from earlier work
tubulin [2] = molecular target: tubulin (Sus scrofa, UniProt P02550+P02554); assay: Turbidity measurement of tubulin polymerization; assay type: biochemical, porcine; conditions: 10 μM compound, 4 μM tubulin, 1 mM GTP; for Stability of treated microtubules on cooling (turbidity): cooled to 4 °C for 15 min; for Turbidity (optical density at 350 nm) / tubulin polymerization: BRB80, 37 °C, 60 min
Sequence of tubulin (Sus scrofa, UniProt P02550+P02554) (P02554 whole entry): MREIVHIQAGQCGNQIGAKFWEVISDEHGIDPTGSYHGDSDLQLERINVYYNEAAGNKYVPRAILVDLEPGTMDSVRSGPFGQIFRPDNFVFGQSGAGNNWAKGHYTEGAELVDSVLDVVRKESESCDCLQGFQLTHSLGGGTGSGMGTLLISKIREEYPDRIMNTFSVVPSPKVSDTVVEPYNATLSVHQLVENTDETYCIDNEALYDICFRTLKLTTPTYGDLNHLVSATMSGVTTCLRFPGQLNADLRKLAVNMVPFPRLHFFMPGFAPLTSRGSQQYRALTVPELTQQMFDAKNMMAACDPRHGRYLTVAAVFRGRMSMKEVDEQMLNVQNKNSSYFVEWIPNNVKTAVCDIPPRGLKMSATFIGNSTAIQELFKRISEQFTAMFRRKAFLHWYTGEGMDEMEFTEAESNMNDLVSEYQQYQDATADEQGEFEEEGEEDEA
Sequence of tubulin (Sus scrofa, UniProt P02550+P02554) (P02550 whole entry): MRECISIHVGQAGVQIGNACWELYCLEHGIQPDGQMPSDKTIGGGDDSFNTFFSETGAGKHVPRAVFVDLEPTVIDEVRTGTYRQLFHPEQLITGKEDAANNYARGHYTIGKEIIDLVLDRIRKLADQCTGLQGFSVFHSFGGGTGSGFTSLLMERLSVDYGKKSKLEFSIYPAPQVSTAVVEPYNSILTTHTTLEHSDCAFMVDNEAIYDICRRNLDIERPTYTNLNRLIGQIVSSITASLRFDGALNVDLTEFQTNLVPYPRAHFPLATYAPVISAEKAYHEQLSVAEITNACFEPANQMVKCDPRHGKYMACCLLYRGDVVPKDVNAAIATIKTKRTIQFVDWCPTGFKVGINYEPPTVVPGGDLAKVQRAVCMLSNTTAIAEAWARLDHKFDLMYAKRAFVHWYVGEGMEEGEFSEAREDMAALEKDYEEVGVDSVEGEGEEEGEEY
Outline: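 Porcine brain tubulin (4 μM) with 1 mM GTP in BRB80 (80 mM PIPES pH 6.9, 1 mM MgCl2, 1 mM EGTA) at 37 °C. Test compound or taxol at 10 μM, or none. OD350 read by UV/Vis every 1 min for 60 min. Samples then held at 4 °C for 15 min and read again.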

[3] = molecular target: tubulin (α‐ and β‐tubulin dimer) (porcine (purified from porcine brain)) (UniProt P02550); assay: equilibrium dialysis
Sequence of tubulin (α‐ and β‐tubulin dimer) (porcine (purified from porcine brain)) (P02550 whole entry, chain 1 of 2): as the sequence (P02550 whole entry) above
Sequence of tubulin (α‐ and β‐tubulin dimer) (porcine (purified from porcine brain)) (P02554 whole entry, chain 2 of 2, further chain): as the sequence (P02554 whole entry) above

CC(=O)O[C@H]1C(=O)[C@@]2(C)[C@H]([C@H](OC(=O)c3ccccc3)[C@]3(O)C[C@H](OC(=O)[C@H](O)[C@@H](NC(=O)c4cccc(N(C)C)c4)c4ccccc4)C(C)=C1C3(C)C)[C@]1(OC(C)=O)CO[C@@H]1C[C@@H]2O [Taxol derivative, N‐debenzoyl‐N‐[3‐(dimethylamino)benzoyl]taxol]
Kd (tubulin [1]): 49 µM

CC(=O)O[C@H]1C(=O)[C@@]2(C)[C@H]([C@H](OC(=O)c3ccccc3)[C@]3(O)C[C@H](OC(=O)[C@H](O)[C@@H](NC(=O)c4ccccc4)c4ccccc4)C(C)=C1C3(C)C)[C@]1(OC(C)=O)CO[C@@H]1C[C@@H]2O [taxol, reference compound]
Stability of treated microtubules on cooling (turbidity) (tubulin [2]): remained stable

H-CGGGKKHVPGGGSVQIVYKPVDL-OH [2N]
Turbidity (optical density at 350 nm) / tubulin polymerization (tubulin [2]): increases the turbidity
Stability of treated microtubules on cooling (turbidity) (tubulin [2]): completely depolymerized

H-KHQPGGGKVQIINKKLDLGGGC-OH [1C]
Turbidity (optical density at 350 nm) / tubulin polymerization (tubulin [2]): less effective

H-KKHVPGGGSVQIVYKPVDLGGGC-OH [2C]
Turbidity (optical density at 350 nm) / tubulin polymerization (tubulin [2]): less effective

H‐Cys(Trt)‐Gly‐Gly‐Gly‐Lys(Boc)‐His(Trt)‐Gln(Trt)‐Pro‐Gly‐Gly‐Gly‐Lys(Boc)‐Val‐Gln(Trt)‐Ile‐Ile‐Asn(Trt)‐Lys(Boc)‐Lys(Boc)‐Leu‐Asp(OtBu)‐Leu‐Alko‐PEG resin [1N]
Turbidity (optical density at 350 nm) / tubulin polymerization (tubulin [2]): less effective

KHQPGGGKVQIINKKLDLGGGC(TMR‑5‑maleimide) [1C‐TMR]
Kd [3]: 16.7 µM

C(TMR‑5‑maleimide)GGGKHQPGGGKVQIINKKLDL [1N‐TMR]
Kd [3]: 3.4 µM
